# Measurements taken from ChEMBL document CHEMBL2203081 (Bioorg Med Chem Lett, 2012).
# Tests used:
# [1] = molecular target: Dual specificity protein kinase CLK1 (Homo sapiens) (UniProt P49759); assay: Inhibition of CLK1 assessed as residual activity at 10 uM relative to control
# [2] = molecular target: Serine/threonine-protein kinase 36 (Homo sapiens) (UniProt Q9NRP7); assay: Inhibition of STK36 assessed as residual activity at 10 uM relative to control
# [3] = molecular target: Serine/threonine-protein kinase 35 (Homo sapiens) (UniProt Q8TDR2); assay: Inhibition of STK35 assessed as residual activity at 10 uM relative to control
# [4] = molecular target: Mitogen-activated protein kinase 14 (Homo sapiens) (UniProt Q16539); assay: Inhibition of p38a MAPK assessed as residual activity at 1 uM
# Mitogen-activated protein kinase 14 (Homo sapiens), sequence (Q16539 whole entry): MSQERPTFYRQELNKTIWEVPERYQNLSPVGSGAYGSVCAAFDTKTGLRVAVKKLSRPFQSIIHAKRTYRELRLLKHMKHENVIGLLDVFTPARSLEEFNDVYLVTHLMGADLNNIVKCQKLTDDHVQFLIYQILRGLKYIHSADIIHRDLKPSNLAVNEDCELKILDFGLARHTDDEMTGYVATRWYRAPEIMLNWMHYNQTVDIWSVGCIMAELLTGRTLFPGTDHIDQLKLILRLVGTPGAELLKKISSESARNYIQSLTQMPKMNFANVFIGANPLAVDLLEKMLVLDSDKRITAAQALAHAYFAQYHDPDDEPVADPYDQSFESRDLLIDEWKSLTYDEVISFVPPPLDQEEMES
# [5] = molecular target: Insulin receptor-related protein (Homo sapiens) (UniProt P14616); assay: Inhibition of IRR assessed as residual activity at 1 uM
# In short: (§1)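 Radioactivity-based enzymatic activity assay of the named kinase, run as part of a 131-kinase specificity panel at the National Centre for Protein Kinase Profiling (Dundee). Residual activity was read at the stated single inhibitor concentration.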
# [6] = molecular target: Insulin-like growth factor 1 receptor (Homo sapiens) (UniProt P08069); assay: Inhibition of IGF-1R assessed as residual activity at 1 uM; in short: as §1
# [7] = molecular target: Glycogen synthase kinase-3 beta (Homo sapiens) (UniProt P49841); assay: Inhibition of GSK3b assessed as residual activity at 1 uM; in short: as §1
# [8] = molecular target: T1, Ephrin type-B receptor 3 (Homo sapiens) (UniProt P54753); assay: Inhibition of EPH-B3 assessed as residual activity at 1 uM
# T1 sequence (whole entry): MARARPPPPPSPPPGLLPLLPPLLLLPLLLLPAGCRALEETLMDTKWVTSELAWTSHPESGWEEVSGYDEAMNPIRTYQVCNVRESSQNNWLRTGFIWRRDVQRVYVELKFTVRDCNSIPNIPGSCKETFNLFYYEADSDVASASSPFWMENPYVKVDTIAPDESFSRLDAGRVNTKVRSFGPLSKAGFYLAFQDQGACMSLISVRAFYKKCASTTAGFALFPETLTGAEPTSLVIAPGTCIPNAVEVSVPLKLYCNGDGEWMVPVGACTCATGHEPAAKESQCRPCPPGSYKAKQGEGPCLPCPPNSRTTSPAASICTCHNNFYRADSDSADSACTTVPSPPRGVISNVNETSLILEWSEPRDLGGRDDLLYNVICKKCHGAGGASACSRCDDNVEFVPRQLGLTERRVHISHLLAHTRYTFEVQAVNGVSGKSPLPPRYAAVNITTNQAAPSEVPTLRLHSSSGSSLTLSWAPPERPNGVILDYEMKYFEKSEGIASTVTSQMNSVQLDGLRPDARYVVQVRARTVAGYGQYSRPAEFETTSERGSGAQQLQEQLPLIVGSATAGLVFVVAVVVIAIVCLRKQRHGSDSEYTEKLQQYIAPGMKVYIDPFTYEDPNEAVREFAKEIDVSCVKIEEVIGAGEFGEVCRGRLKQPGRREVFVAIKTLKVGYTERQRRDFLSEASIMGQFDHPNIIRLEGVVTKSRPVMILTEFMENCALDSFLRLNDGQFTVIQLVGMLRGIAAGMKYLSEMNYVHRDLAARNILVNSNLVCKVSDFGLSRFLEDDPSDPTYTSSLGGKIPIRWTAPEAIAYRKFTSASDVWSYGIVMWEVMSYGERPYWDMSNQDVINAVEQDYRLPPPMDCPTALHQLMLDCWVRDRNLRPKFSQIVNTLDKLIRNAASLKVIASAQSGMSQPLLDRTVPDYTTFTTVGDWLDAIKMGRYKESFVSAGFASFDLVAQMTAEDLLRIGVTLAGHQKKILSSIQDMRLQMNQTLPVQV
# In short: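 Standard radioactivity-based enzymatic kinase assays on a 131-kinase panel run by the Dundee profiling service; residual kinase activity recorded.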
# [9] = molecular target: MAP/microtubule affinity-regulating kinase 3 (Homo sapiens) (UniProt P27448); assay: Inhibition of MARK3 assessed as residual activity at 10 uM relative to control
# [10] = molecular target: Receptor-interacting serine/threonine-protein kinase 2 (Homo sapiens) (UniProt O43353); assay: Inhibition of RIPK2 assessed as residual activity at 10 uM relative to control
# Receptor-interacting serine/threonine-protein kinase 2 (Homo sapiens), sequence (O43353 whole entry): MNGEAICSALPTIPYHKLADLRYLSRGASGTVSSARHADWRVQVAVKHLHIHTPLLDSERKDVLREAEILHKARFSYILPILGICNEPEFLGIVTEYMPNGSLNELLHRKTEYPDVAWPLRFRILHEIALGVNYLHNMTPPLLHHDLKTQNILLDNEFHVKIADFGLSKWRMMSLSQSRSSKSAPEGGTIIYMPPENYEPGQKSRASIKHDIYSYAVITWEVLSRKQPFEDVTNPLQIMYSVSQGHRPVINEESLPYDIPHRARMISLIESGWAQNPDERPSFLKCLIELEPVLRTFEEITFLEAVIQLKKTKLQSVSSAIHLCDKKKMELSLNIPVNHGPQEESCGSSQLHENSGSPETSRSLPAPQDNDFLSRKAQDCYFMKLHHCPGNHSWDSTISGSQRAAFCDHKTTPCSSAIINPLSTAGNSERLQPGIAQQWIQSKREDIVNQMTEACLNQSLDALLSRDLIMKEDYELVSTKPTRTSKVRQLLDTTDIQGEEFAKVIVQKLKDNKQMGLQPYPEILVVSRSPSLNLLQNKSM
# [11] = molecular target: ALK tyrosine kinase receptor (Homo sapiens) (UniProt Q9UM73); assay: Inhibition of ALK assessed as residual activity at 10 uM relative to control
# [12] = molecular target: Protein kinase C eta type (Homo sapiens) (UniProt P24723); assay: Inhibition of PRKCH assessed as residual activity at 10 uM relative to control
# [13] = test system: Tyrosine-protein kinase ABL1 (Homo sapiens), P00519 [F317I]; assay: Inhibition of phosphorylated ABL1 F317I mutant assessed as residual activity at 10 uM relative to control
# [14] = molecular target: Serine/threonine-protein kinase WNK1 (Homo sapiens) (UniProt Q9H4A3); assay: Inhibition of WNK1 assessed as residual activity at 10 uM
# [15] = molecular target: Myosin light chain kinase, smooth muscle (Homo sapiens) (UniProt Q15746); assay: Inhibition of SmMLCK assessed as residual activity at 10 uM
# Myosin light chain kinase, smooth muscle (Homo sapiens), sequence (Q15746 whole entry): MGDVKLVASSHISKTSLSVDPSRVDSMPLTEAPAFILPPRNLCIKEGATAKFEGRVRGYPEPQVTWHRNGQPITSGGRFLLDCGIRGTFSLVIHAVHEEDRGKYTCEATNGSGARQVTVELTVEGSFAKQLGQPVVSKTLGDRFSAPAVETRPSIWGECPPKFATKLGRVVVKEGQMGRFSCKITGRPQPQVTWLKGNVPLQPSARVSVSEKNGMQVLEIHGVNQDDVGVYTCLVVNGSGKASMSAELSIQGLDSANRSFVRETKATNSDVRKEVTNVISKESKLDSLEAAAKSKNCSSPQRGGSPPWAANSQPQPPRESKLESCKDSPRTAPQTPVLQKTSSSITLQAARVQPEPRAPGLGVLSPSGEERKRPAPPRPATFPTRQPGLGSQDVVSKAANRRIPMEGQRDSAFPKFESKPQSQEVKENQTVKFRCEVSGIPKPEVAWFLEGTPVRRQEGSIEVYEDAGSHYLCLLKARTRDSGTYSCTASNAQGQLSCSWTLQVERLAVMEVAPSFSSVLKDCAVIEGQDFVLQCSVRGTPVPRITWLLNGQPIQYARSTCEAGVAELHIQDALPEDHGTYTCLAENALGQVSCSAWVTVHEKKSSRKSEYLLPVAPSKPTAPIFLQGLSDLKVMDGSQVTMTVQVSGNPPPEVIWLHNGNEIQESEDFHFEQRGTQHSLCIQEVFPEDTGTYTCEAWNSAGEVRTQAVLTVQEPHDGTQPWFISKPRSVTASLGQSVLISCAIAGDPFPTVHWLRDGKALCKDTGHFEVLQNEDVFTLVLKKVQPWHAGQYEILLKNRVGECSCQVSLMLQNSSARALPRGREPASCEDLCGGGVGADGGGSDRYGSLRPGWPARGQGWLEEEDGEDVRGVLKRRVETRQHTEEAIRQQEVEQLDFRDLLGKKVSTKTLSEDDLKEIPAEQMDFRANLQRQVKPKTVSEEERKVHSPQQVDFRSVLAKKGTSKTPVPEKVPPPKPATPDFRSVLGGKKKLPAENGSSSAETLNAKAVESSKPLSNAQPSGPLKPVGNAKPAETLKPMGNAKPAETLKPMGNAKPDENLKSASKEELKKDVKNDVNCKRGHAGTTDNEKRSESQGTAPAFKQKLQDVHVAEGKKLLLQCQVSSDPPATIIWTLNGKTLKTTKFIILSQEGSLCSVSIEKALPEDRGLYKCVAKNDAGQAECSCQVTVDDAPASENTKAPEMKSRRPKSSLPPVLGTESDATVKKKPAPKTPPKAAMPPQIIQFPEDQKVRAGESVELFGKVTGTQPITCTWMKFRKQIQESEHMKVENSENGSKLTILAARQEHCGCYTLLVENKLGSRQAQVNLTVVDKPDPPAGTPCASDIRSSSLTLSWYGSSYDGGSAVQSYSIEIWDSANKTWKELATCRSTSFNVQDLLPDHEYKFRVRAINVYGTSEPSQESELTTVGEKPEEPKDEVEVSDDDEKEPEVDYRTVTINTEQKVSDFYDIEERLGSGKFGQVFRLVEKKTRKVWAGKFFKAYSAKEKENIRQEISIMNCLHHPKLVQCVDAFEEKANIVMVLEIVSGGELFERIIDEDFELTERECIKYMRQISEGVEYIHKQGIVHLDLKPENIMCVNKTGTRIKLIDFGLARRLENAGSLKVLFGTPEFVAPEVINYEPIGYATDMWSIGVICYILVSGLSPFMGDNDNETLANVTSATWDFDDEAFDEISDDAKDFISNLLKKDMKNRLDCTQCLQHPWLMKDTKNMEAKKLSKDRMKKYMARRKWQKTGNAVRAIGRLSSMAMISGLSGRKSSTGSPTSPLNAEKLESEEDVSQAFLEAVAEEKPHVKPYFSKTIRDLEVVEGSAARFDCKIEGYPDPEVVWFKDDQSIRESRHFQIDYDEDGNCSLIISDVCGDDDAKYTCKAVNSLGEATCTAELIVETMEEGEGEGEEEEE
# [16] = test system: Receptor-type tyrosine-protein kinase FLT3 (Homo sapiens), P36888 [D835H]; assay: Inhibition of FLT3 D835H mutant assessed as residual activity at 10 uM relative to control
# [17] = molecular target: Mitogen-activated protein kinase 1 (Homo sapiens) (UniProt P28482); assay: Inhibition of ERK2 assessed as residual activity at 10 uM relative to control
# [18] = molecular target: T1, Ephrin type-B receptor 3 (Homo sapiens); assay: Inhibition of EPHB3 assessed as residual activity at 10 uM relative to control
# In short: (§2)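 Competition kinase-binding assay (KINOMEscan) across a non-redundant panel of 329 kinases beyond the radiometric panel; residual binding expressed relative to control.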
# [19] = molecular target: Ephrin type-A receptor 3 (Homo sapiens) (UniProt P29320); assay: Inhibition of EPHA3 assessed as residual activity at 10 uM relative to control; in short: as §2
# Ephrin type-A receptor 3 (Homo sapiens), sequence (P29320 whole entry): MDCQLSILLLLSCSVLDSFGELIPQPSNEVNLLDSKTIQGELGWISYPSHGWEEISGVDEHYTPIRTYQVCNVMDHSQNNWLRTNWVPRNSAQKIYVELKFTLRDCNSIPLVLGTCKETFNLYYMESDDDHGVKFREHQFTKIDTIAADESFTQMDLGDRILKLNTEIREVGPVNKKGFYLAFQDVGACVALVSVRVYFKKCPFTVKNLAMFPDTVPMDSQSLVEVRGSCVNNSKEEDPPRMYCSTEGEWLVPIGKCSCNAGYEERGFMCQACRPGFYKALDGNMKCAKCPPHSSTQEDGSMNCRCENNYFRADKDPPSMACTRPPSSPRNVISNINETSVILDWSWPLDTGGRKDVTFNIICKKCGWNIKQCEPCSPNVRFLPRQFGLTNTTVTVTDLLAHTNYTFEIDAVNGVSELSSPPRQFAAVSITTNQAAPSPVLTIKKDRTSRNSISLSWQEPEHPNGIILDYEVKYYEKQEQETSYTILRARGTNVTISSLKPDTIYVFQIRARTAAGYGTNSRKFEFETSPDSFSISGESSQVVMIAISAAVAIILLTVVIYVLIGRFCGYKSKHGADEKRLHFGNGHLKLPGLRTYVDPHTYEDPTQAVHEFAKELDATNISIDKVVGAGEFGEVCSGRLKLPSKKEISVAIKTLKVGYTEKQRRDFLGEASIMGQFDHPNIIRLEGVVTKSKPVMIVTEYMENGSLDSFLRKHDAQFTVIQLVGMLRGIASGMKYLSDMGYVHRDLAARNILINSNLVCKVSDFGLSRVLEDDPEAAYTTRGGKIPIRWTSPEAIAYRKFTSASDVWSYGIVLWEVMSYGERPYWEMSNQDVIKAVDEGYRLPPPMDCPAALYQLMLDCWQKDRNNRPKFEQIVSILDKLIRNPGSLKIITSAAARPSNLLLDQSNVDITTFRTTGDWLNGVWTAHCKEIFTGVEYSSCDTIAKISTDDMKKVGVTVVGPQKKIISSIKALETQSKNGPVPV
# [20] = test system: Epidermal growth factor receptor (Homo sapiens), P00533 [T790M]; assay: Inhibition of EGFR T790M mutant assessed as residual activity at 10 uM relative to control; format: protein assay; in short: as §2
# [21] = test system: Epidermal growth factor receptor (Homo sapiens), P00533 [L861Q]; assay: Inhibition of EGFR L861Q mutant assessed as residual activity at 10 uM relative to control; format: protein assay; in short: as §2
# [22] = test system: Epidermal growth factor receptor (Homo sapiens), P00533 [L858R,T790M]; assay: Inhibition of EGFR L858R,T790M mutant assessed as residual activity at 10 uM relative to control; format: protein assay; in short: as §2
# Plasma = assay: AUClast in Swiss albino mouse plasma at 1 mg/kg, iv; format: ADME, organism-based; design: time 0 - last, dose 1 mg/kg, route intravenous; conditions: in vivo
# In short: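 Male Swiss Albino mice, single dose given intravenously (1 mg/kg) or orally (10 mg/kg). Drug measured in plasma and brain, with AUClast taken for each. The brain/plasma ratio is based on AUClast, and oral bioavailability is derived from the IV and PO plasma data.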
# [23] = molecular target: Serine/threonine-protein kinase NLK (Homo sapiens) (UniProt Q9UBE8); assay: Inhibition of NLK assessed as residual activity at 10 uM relative to control
# [24] = molecular target: Myosin light chain kinase, smooth muscle (Homo sapiens) (UniProt Q15746); assay: Inhibition of MYLK assessed as residual activity at 10 uM relative to control
# Serine/threonine-protein kinase 36 (Homo sapiens), sequence (Q9NRP7 whole entry): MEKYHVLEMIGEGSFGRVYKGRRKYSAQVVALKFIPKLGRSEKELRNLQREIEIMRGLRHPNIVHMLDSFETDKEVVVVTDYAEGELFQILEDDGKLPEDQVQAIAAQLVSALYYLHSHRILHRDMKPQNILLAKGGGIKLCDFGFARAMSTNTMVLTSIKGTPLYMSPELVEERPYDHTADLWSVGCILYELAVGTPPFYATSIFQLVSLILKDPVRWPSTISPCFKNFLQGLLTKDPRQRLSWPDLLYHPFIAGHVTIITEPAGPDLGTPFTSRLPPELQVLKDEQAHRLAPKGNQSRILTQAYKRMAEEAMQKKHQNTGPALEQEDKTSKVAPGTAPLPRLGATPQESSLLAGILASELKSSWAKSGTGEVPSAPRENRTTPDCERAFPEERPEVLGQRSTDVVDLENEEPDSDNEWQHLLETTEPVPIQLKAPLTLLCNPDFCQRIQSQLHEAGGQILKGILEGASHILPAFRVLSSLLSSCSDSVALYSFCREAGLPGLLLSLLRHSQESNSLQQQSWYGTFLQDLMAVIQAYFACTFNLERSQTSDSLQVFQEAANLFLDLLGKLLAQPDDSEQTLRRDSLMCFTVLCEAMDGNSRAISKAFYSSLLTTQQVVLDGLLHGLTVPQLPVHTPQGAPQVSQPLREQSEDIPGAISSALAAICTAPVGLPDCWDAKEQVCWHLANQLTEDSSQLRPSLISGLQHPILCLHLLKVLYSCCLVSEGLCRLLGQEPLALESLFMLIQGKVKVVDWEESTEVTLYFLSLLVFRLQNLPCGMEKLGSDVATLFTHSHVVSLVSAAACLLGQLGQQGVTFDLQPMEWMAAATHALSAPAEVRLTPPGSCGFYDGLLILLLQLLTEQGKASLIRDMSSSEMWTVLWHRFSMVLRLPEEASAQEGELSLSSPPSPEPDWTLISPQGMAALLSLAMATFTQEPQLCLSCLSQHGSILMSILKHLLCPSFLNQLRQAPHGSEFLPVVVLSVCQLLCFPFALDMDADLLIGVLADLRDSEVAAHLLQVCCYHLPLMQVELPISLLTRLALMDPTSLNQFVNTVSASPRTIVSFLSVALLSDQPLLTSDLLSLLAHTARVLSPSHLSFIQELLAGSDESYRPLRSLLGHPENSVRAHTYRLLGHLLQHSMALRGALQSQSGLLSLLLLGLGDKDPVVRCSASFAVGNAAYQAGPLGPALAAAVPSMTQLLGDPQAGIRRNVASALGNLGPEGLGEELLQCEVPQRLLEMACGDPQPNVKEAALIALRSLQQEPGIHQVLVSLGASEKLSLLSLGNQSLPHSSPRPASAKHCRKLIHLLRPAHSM
compound,measurement,setting,value
O=C(Nc1cccnc1)c1cc(-c2ccnc(F)c2)ccc1OCc1ccccc1,Activity,[1],66%
same,Activity,[2],63%
same,Activity,[3],44%
same,Activity,[4],101%
same,Activity,[5],76%
same,Activity,[6],123%
same,Activity,[7],119%
same,Activity,[8],121%
same,Activity,[9],50%
same,Activity,[10],53%
same,Activity,[11],7.2%
same,Activity,[12],59%
same,Activity,[13],38%
same,Activity,[14],106%
same,Activity,[15],23%
same,Activity,[16],13%
same,Activity,[17],44%
same,Activity,[18],67%
same,Activity,[19],61%
same,Activity,[20],40%
same,Activity,[21],65%
same,Activity,[22],46%
same,AUClast,Plasma,519.6 ng·h/mL
same,Activity,[23],65%
same,Activity,[24],27%
